Assay results taken from ChEMBL document CHEMBL5376019, “Design, synthesis and evaluation of 2-phenylpyrimidine derivatives as novel antifungal agents targeting CYP51” (RSC Med Chem, 2024).
In brackets after ≈: the same amount, converted by molar mass.

Experiments:
Type in all cases: functional
Candida tropicalis = experiment: Antifungal activity against Candida tropicalis CGMCC 2.3739 assessed as fungal growth inhibition
Summary of the method: (§1)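 Broth microdilution per NCCLS M27-A3, with fluconazole as positive control. Assay medium was RPMI 1640 buffered with MOPS. Inocula were diluted to 1–5 × 10^3 CFU mL−1 and seeded in 96-well plates. Compounds were dissolved in DMSO and serially diluted in the growth medium. MIC was the read-out.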

Candida parapsilosis = experiment: Antifungal activity against Candida parapsilosis GIM 2.190 assessed as fungal growth inhibition; conditions: Lodderomyces parapsilosis; summary of the method: as §1
Candida albicans [1] = experiment: Antifungal activity against Candida albicans CPCC400616 assessed as fungal growth inhibition; summary of the method: as §1
Candida albicans [2] = experiment: Antifungal activity against Candida albicans ATCC SC5314 assessed as fungal growth inhibition; summary of the method: as §1
Nakaseomyces glabratus = experiment: Antifungal activity against clinical isolate Candida glabrata assessed as fungal growth inhibition; summary of the method: as §1
Cryptococcus neoformans = experiment: Antifungal activity against Cryptococcus neoformans CGMCC 2.3161 assessed as fungal growth inhibition; summary of the method: as §1
Pichia kudriavzevii = experiment: Antifungal activity against Pichia kudriavzevii GIM 2.1 assessed as fungal growth inhibition; summary of the method: as §1

SMILES	MIC (Candida tropicalis) [µg/mL]	MIC (Candida parapsilosis) [µg/mL]	MIC (Candida albicans [1]) [µg/mL]	MIC (Candida albicans [2]) [µg/mL]	MIC (Nakaseomyces glabratus) [µg/mL]	MIC (Cryptococcus neoformans) [µg/mL]	MIC (Pichia kudriavzevii) [µg/mL]
O=C(NC(Cn1ccnc1)C(=O)c1ccccc1)c1cc(-c2ccccc2)on1 (racemic)	> 64	> 64	64 (≈ 166 µM)	32 (≈ 82.8 µM)	> 64	> 64	> 64
Cc1ccc(-c2ncc(C(=O)NC(Cn3ccnc3)C(=O)c3ccccc3)cn2)cc1 (racemic)	> 64	> 64	> 64	> 64	> 64	> 64	> 64
CC(C)c1ccc(-c2ncc(C(=O)NC(Cn3ccnc3)C(=O)c3ccccc3)cn2)cc1 (racemic)	> 64	> 64	> 64	> 64	> 64	> 64	> 64
O=C(NC(Cn1ccnc1)C(=O)c1ccccc1)c1ccc(-c2ccoc2)cc1 (racemic)	> 64	> 64	> 64	16 (≈ 41.5 µM)	> 64	> 64	> 64
O=C(NC(Cn1ccnc1)C(=O)c1ccc(Br)cc1)c1cnc(-c2cccc(F)c2)nc1 (racemic)	16 (≈ 32.4 µM)	> 64	8 (≈ 16.2 µM)	0.5 (≈ 1.01 µM)	> 64	> 64	> 64
COc1ccc(-c2ncc(C(=O)NC(Cn3ccnc3)C(=O)c3ccccc3)cn2)cc1 (racemic)	> 64	> 64	> 64	> 64	> 64	> 64	> 64
CC(C)(C)c1cccc(-c2ncc(C(=O)NC(Cn3ccnc3)C(=O)c3ccccc3)cn2)c1 (racemic)	> 64	> 64	> 64	> 64	> 64	> 64	> 64
O=C(NC(Cn1ccnc1)C(=O)c1ccccc1)c1cnc(-c2ccc(Cl)cc2F)nc1 (racemic)	> 64	> 64	> 64	> 64	> 64	> 64	> 64
O=C(NC(Cn1ccnc1)C(=O)c1ccccc1)c1cnc(-c2cccc(OC(F)(F)F)c2)nc1 (racemic)	> 64	> 64	> 64	> 64	> 64	> 64	> 64
O=C(NC(Cn1ccnc1)C(=O)c1ccccc1)c1cnc(-c2ccc(OC(F)(F)F)cc2)nc1 (racemic)	> 64	> 64	> 64	> 64	> 64	> 64	> 64
O=C(NC(Cn1ccnc1)C(=O)c1ccccc1)c1cnc(-c2cccc(F)c2)nc1 (racemic)	4 (≈ 9.63 µM)	16 (≈ 38.5 µM)	8 (≈ 19.3 µM)	2 (≈ 4.81 µM)	32 (≈ 77 µM)	32 (≈ 77 µM)	32 (≈ 77 µM)
CC(C)c1cccc(-c2ncc(C(=O)NC(Cn3ccnc3)C(=O)c3ccccc3)cn2)c1 (racemic)	> 64	> 64	> 64	> 64	> 64	> 64	> 64
O=C(NC(Cn1ccnc1)C(=O)c1ccc(I)cc1)c1cnc(-c2cccc(F)c2)nc1 (racemic)	> 64	> 64	32 (≈ 59.1 µM)	1 (≈ 1.85 µM)	> 64	> 64	> 64
O=C(NC(Cn1ccnc1)C(=O)c1ccc(F)cc1)c1cnc(-c2cccc(F)c2)nc1 (racemic)	> 64	> 64	> 64	16 (≈ 36.9 µM)	> 64	> 64	> 64
O=C(NC(Cn1ccnc1)C(=O)c1ccccc1)c1cnc(-c2cccc(Cl)c2)nc1 (racemic)	> 64	> 64	> 64	> 64	> 64	> 64	> 64
O=C(NC(Cn1ccnc1)C(=O)c1ccccc1)c1ccc(-c2cccnc2)cc1 (racemic)	> 64	> 64	32 (≈ 80.7 µM)	8 (≈ 20.2 µM)	> 64	> 64	> 64
OC(Cn1cncn1)(Cn1cncn1)c1ccc(F)cc1F [FLUCONAZOLE]	0.5 (≈ 1.63 µM)	2 (≈ 6.53 µM)	1 (≈ 3.27 µM)	0.5 (≈ 1.63 µM)	4 (≈ 13.1 µM)	4 (≈ 13.1 µM)	8 (≈ 26.1 µM)
